Reference: ChEMBL document CHEMBL3865800, “Design, synthesis and biological evaluation of 4-anilinoquinazoline derivatives as new c-myc G-quadruplex ligands” (Eur J Med Chem, 2016)
Blank lines part the entries; values can stand above or below the compound they belong to. Active and inactive are the calls of the source. The calls are words filed in the database; no cut-off is given here.

Experiments:
[1] = Cytotoxicity against mouse primary mesangial cells assessed as reduction in cell viability after 48 hrs by MTT assay; assay type: toxicity
[2] = Cytotoxicity against human CA46 cells assessed as reduction in cell viability after 48 hrs by MTT assay; assay type: functional, cell-based; settings: CA46, 48 h
[3] = Cytotoxicity against human Raji cells assessed as reduction in cell viability after 48 hrs by MTT assay; assay type: functional, cell-based
[4] = Cytotoxicity against human A549 cells assessed as reduction in cell viability after 48 hrs by MTT assay; assay type: functional, cell-based; settings: A549, 48 h
[5] = Cytotoxicity against human HeLa cells assessed as reduction in cell viability after 48 hrs by MTT assay; assay type: functional, cell-based
[6] = Binding affinity to 5'-Pu22-3' c-myc G-quadruplex DNA (unknown origin) assessed as maintainance of parallel c-myc G-quadruplex conformation at 2 equiv after 6 hrs in presence of KCl by CD-spectroscopic analysis
Summary of the method: (§1)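 Pu22 at 3 μM final in 10 mM Tris-HCl buffer with ligand at 2 equiv, with 100 mM KCl or without KCl; heated 95 °C 5 min, slowly cooled, held ≥6 h; CD spectra 230–330 nm, 1 mm quartz cell, 1 nm bandwidth and step, 0.5 s/point, average of two scans.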

[7] = Binding affinity to biotinylated 5'-Pu22-3'-labelled c-myc G-quadruplex DNA (unknown origin) after 240 secs by SPR assay
Summary of the method: (§2)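 SPR: biotinylated Pu22 and biotinylated duplex folded in 50 mM Tris-HCl pH 7.4, 150 mM KCl, 0.005% Tween20, captured (~1000 RU) on separate flow cells with a blank reference; ligand 0.0625–10 μM in running buffer, 240 s association then 240 s dissociation at 25 °C; equilibrium KD derived.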

[8] = Binding affinity to 5'-FPu22T-3'-labelled c-myc G-quadruplex DNA (unknown origin) assessed as change in melting temperature at 2 uM in presence ds26 DNA of by FRET assay
Summary of the method: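 FRET melting of 0.4 μM labelled FPu22T with ligand 2.0 μM, alone or with 10-fold (4 μM), 50-fold (20 μM) or 100-fold (40 μM) excess unlabelled duplex ds26 as competitor; Tris-HCl 10 mM pH 7.4 with 10 or 60 mM KCl; ex 470/em 530 nm read every 1 °C from 37–99 °C, 30 s hold; ΔTm = Tm(DNA+ligand) − Tm(DNA).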

[9] = Binding affinity to F10T duplex DNA (unknown origin) assessed as change in melting temperature by FRET assay
Summary of the method: (§3)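 Fluorescence melting on real-time PCR instrument; 0.4 μM labelled oligonucleotide (FPu22T or duplex-forming F10T), ligand 2.0 μM, in 10 mM Tris-HCl pH 7.4 with 10 or 60 mM KCl; ex 470/em 530 nm at 1 °C steps over 37–99 °C, 30 s equilibration each; ΔTm = Tm(DNA+ligand) − Tm(DNA).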

[10] = Binding affinity to 5'-FPu22T-3'-labelled c-myc G-quadruplex DNA (unknown origin) assessed as change in melting temperature by FRET assay; summary of the method: as §3
[11] = Binding affinity to 5'-Pu22-3' c-myc G-quadruplex DNA (unknown origin) assessed as induction of parallel c-myc G-quadruplex conformation at 2 equiv after 6 hrs in absence of KCl by CD-spectroscopic analysis; summary of the method: as §1
[12] = Selectivity ratio of Kd for double stranded DNA (unknown origin) to Kd for biotinylated 5'-Pu22-3'-labelled c-myc G-quadruplex DNA
[13] = Binding affinity to biotinylated double stranded DNA (unknown origin) after 240 secs by SPR assay; summary of the method: as §2
[14] = Drug uptake in human HeLa cells at 10 uM after 48 hrs
HeLa [15] = assay: Binding affinity to c-myc G-quadruplex DNA in human HeLa cells assessed as inhibition of c-myc transcription after 3 hrs by RT-PCR analysis; assay type: cell-based
Summary of the method: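 HeLa (2×10^5/well) treated 3 h with 1.25–10 μM or DMSO; total RNA oligo-dT primed, M-MLV reverse transcribed (70 °C 10 min; 42 °C 1 h; 70 °C 15 min); c-myc and β-actin (internal control) amplified by real-time PCR, products run on 1.5% agarose.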

HeLa [16] = assay: Binding affinity to c-myc G-quadruplex DNA in human HeLa cells assessed as reduction in c-myc gene expression at 1.25 to 10 uM after 6 hrs by Western blot analysis; assay type: cell-based
Summary of the method: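 HeLa treated 6 h at 0–10 μM; lysates BCA-quantified, 20 μg protein on 12% SDS–PAGE, transferred to nitrocellulose, blocked in 5% BSA/TBS-Tween; probed with anti-c-myc and anti-GAPDH (loading control), HRP secondary, chemiluminescent detection.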

HeLa [17] = assay: Cytotoxicity against human HeLa cells assessed as cell growth inhibition at 1.25 to 10 uM after 80 hrs by RTCA assay; assay type: functional, cell-based
Mus musculus = species: Mus musculus; assay: Cytotoxicity against mouse primary mesangial cells assessed as cell growth inhibition at 1.25 to 10 uM after 80 hrs by RTCA assay; assay type: toxicity, cell-based
[18] = Cell cycle arrest in human HeLa cells assessed as accumulation at G0/G1 phase after 12 hrs by propidium iodide based FACS analysis (reference value: 30.8 %); assay type: functional
[19] = Cell cycle arrest in human HeLa cells assessed as accumulation at S phase after 12 hrs by propidium iodide based FACS analysis (reference value: 23.1 %); assay type: functional
[20] = Cell cycle arrest in human HeLa cells assessed as accumulation at G2/M phase after 12 hrs by propidium iodide based FACS analysis (reference value: 46.1 %); assay type: functional
[21] = Cell cycle arrest in human HeLa cells assessed as accumulation at G0/G1 phase after 24 hrs by propidium iodide based FACS analysis (reference value: 30.8 %); assay type: functional
[22] = Cell cycle arrest in human HeLa cells assessed as accumulation at S phase after 24 hrs by propidium iodide based FACS analysis (reference value: 23.1 %); assay type: functional
[23] = Cell cycle arrest in human HeLa cells assessed as accumulation at G2/M phase after 24 hrs by propidium iodide based FACS analysis (reference value: 46.1 %); assay type: functional
[24] = Cell cycle arrest in human HeLa cells assessed as accumulation at G0/G1 phase after 48 hrs by propidium iodide based FACS analysis (reference value: 30.8 %); assay type: functional
[25] = Cell cycle arrest in human HeLa cells assessed as accumulation at S phase after 48 hrs by propidium iodide based FACS analysis (reference value: 23.1 %); assay type: functional
[26] = Cell cycle arrest in human HeLa cells assessed as accumulation at G2/M phase after 48 hrs by propidium iodide based FACS analysis (reference value: 46.1 %); assay type: functional
[27] = Cell cycle arrest in human HeLa cells assessed as accumulation at G0/G1 phase at 1.25 uM after 48 hrs by propidium iodide based FACS analysis (reference value: 35.9 %); assay type: functional
[28] = Cell cycle arrest in human HeLa cells assessed as accumulation at S phase at 1.25 uM after 48 hrs by propidium iodide based FACS analysis (reference value: 28.6 %); assay type: functional
[29] = Cell cycle arrest in human HeLa cells assessed as accumulation at G2/M phase at 1.25 uM after 48 hrs by propidium iodide based FACS analysis (reference value: 33.7 %); assay type: functional
[30] = Cell cycle arrest in human HeLa cells assessed as accumulation at G0/G1 phase at 2.5 uM after 48 hrs by propidium iodide based FACS analysis (reference value: 35.9 %); assay type: functional
[31] = Cell cycle arrest in human HeLa cells assessed as accumulation at S phase at 2.5 uM after 48 hrs by propidium iodide based FACS analysis (reference value: 28.6 %); assay type: functional
[32] = Cell cycle arrest in human HeLa cells assessed as accumulation at G2/M phase at 2.5 uM after 48 hrs by propidium iodide based FACS analysis (reference value: 33.7 %); assay type: functional
[33] = Cell cycle arrest in human HeLa cells assessed as accumulation at G0/G1 phase at 5 uM after 48 hrs by propidium iodide based FACS analysis (reference value: 35.9 %); assay type: functional
[34] = Cell cycle arrest in human HeLa cells assessed as accumulation at S phase at 5 uM after 48 hrs by propidium iodide based FACS analysis (reference value: 28.6 %); assay type: functional
[35] = Cell cycle arrest in human HeLa cells assessed as accumulation at G2/M phase at 5 uM after 48 hrs by propidium iodide based FACS analysis (reference value: 33.7 %); assay type: functional

Structure (SMILES): CN(C)CCNCCC(=O)Nc1ccc(Nc2nc(-c3ccccc3NC(=O)CCNCCN(C)C)nc3ccccc23)cc1
IC50 at 48 h [1]: > 50 µM
IC50 [2]: 28.2 µM
IC50 [3]: > 50 µM
IC50 [4]: > 50 µM
IC50 [5]: > 50 µM
Activity [6]: Active
Kd [7]: 0.14 µM
Activity [8]: Active
ΔTm [9]: 0.8 °C
ΔTm [10]: 19.4 °C
Activity [11]: Active

Structure (SMILES): O=C(CN1CCCC1)Nc1ccc(Nc2nc(-c3ccccc3NC(=O)CN3CCCC3)nc3ccccc23)cc1
IC50 at 48 h [1]: 16.5 µM
IC50 [2]: 1.8 µM
IC50 [3]: 1.9 µM
IC50 [4]: 18.7 µM
IC50 [5]: 2.9 µM
Activity [6]: Active
Selectivity ratio [12]: > 62.5
Kd [13]: > 10 µM
Kd [7]: 0.16 µM
Activity [8]: Active
ΔTm [9]: 0.6 °C
ΔTm [10]: 13.3 °C
Activity [11]: Active
Drug uptake [14]: Active

Structure (SMILES): CCN(CC)CCNCCC(=O)Nc1ccc(Nc2nc(-c3ccccc3NC(=O)CCNCCN(CC)CC)nc3ccccc23)cc1
IC50 at 48 h [1]: > 50 µM
IC50 [2]: > 50 µM
IC50 [3]: > 50 µM
IC50 [4]: > 50 µM
IC50 [5]: > 50 µM
Activity [6]: Active
Kd [7]: 0.21 µM
Activity [8]: Active
ΔTm [9]: 0.6 °C
ΔTm [10]: 18 °C
Activity [11]: Active

Structure (SMILES): CCN(CC)CCC(=O)Nc1ccc(Nc2nc(-c3ccccc3NC(=O)CCN(CC)CC)nc3ccccc23)cc1
IC50 at 48 h [1]: 13.1 µM
IC50 [2]: 6.5 µM
IC50 [3]: 3.1 µM
IC50 [4]: 5.9 µM
IC50 [5]: 4.4 µM
Activity [6]: Active
Selectivity ratio [12]: > 47.6
Kd [13]: > 10 µM
Kd [7]: 0.21 µM
Activity [8]: Active
ΔTm [9]: 0.8 °C
ΔTm [10]: 19.6 °C
inhibition (HeLa [15]): Dose-dependent effect
inhibition (HeLa [16]): Active
growth inhibition (GI) (HeLa [17]): Active
Activity (Mus musculus): Non-Toxic
Activity [18]: 41.8%
Activity [19]: 19.4%
Activity [20]: 38.8%
Activity [21]: 43.5%
Activity [22]: 18.4%
Activity [23]: 38.1%
Activity [24]: 61.1%
Activity [25]: 16.8%
Activity [26]: 22.1%
Activity [27]: 48.4%
Activity [28]: 26.4%
Activity [29]: 22.2%
Activity [30]: 48.9%
Activity [31]: 30.2%
Activity [32]: 18.4%
Activity [33]: 54.8%
Activity [34]: 29%
Activity [35]: 12.7%
Activity [11]: Active
Drug uptake [14]: Active

Now from value to compound, other results behind:

Activity [6]: Active
Kd [7]: 0.4 µM
Activity [8]: Active
ΔTm [9]: 0.3 °C
ΔTm [10]: 13.2 °C
Activity [11]: Active
Structure (SMILES): CN1CCN(CCC(=O)Nc2ccc(Nc3nc(-c4ccccc4NC(=O)CCN4CCN(C)CC4)nc4ccccc34)cc2)CC1
IC50 at 48 h [1]: > 50 µM
IC50 [2]: 19.5 µM
IC50 [3]: 27.8 µM
IC50 [4]: > 50 µM
IC50 [5]: 20.1 µM

Activity [6]: Active
Selectivity ratio [12]: > 45.4
Kd [13]: > 10 µM
Kd [7]: 0.22 µM
Activity [8]: Active
ΔTm [9]: 1.4 °C
ΔTm [10]: 17.9 °C
Activity [11]: Active
Structure (SMILES): O=C(CCN1CCCCC1)Nc1ccc(Nc2nc(-c3ccccc3NC(=O)CCN3CCCCC3)nc3ccccc23)cc1
IC50 at 48 h [1]: 6.3 µM
IC50 [2]: 4.5 µM
IC50 [3]: 1.3 µM
IC50 [4]: 7.5 µM
IC50 [5]: 7.4 µM

Activity [6]: Active
Selectivity ratio [12]: > 50
Kd [13]: > 10 µM
Kd [7]: 0.2 µM
Activity [8]: Active
ΔTm [9]: 0.9 °C
ΔTm [10]: 14.2 °C
Activity [11]: Active
Drug uptake [14]: Active
Structure (SMILES): O=C(CCN1CCCC1)Nc1ccc(Nc2nc(-c3ccccc3NC(=O)CCN3CCCC3)nc3ccccc23)cc1
IC50 at 48 h [1]: 23.3 µM
IC50 [2]: 7.2 µM
IC50 [3]: 4 µM
IC50 [4]: 26.6 µM
IC50 [5]: 7 µM
